Data from ChEMBL document CHEMBL1275278, “Synthesis and pharmacological evaluation of clubbed isopropylthiazole derived triazolothiadiazoles, triazolothiadiazines and mannich bases as potential antimicrobial and antitubercular agents” (Eur J Med Chem, 2010).
Values after ≈ are worked out from the molar mass of the structure shown.

Legend:
Assay type in all cases: functional
[1] = system: Escherichia coli; assay: Antibacterial activity against Escherichia coli ATCC 10536 after 24 hrs by broth microdilution method; conditions: ATCC 10536, 24 h
Outline: (§1)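 Broth dilution in Mueller-Hinton broth. Tubes inoculated at 10⁵ cfu/mL and incubated 37 °C for 24 h. MIC taken as lowest concentration completely inhibiting growth. Media and media-plus-DMSO growth controls; ciprofloxacin and norfloxacin as reference standards.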

[2] = system: Saccharomyces cerevisiae; assay: Antifungal activity against Saccharomyces cerevisiae ATCC 9763 after 24 hrs by broth microdilution method; conditions: ATCC 9763, 24 h
[3] = system: Aspergillus niger; assay: Antifungal activity against Aspergillus niger ATCC 6275 after 24 hrs by broth microdilution method; conditions: ATCC 6275, 24 h
[4] = system: Pseudomonas aeruginosa; assay: Antibacterial activity against Pseudomonas aeruginosa ATCC 10145 after 24 hrs by broth microdilution method; conditions: ATCC 10145, 24 h; outline: as §1
[5] = system: Staphylococcus aureus; assay: Antibacterial activity against Staphylococcus aureus ATCC 11632 after 24 hrs by broth microdilution method; conditions: ATCC 11632, 24 h; outline: as §1
[6] = system: Enterococcus faecalis; assay: Antibacterial activity against Streptococcus faecalis ATCC 14506 after 24 hrs by broth microdilution method; conditions: ATCC 14506, 24 h; outline: as §1
[7] = system: Candida tropicalis; assay: Antifungal activity against Candida tropicalis ATCC 1369 after 24 hrs by broth microdilution method; conditions: ATCC 1369, 24 h
[8] = system: Mycobacterium tuberculosis; assay: Antimycobacterial activity against Mycobacterium tuberculosis H37Rv after 21 days by broth dilution assay; conditions: 504 h
Outline: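 Frozen culture in Middlebrook 7H9 broth with 10% albumin-dextrose-catalase and 0.2% glycerol, thawed and diluted in broth to 10⁵ cfu/mL. Compounds dissolved in DMSO, twofold diluted in broth; final DMSO 1.3%. Tubes inoculated, incubated at 37 °C. Growth compared visually against drug-free and drug- and inoculum-free controls and isoniazid. MIC = lowest concentration inhibiting ≥99% of the starting bacterial population.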

[9] = system: Klebsiella pneumoniae; assay: Antibacterial activity against Klebsiella pneumoniae ATCC 10031 after 24 hrs by broth microdilution method; conditions: ATCC 10031, 24 h; outline: as §1
[10] = system: Bacillus subtilis; assay: Antibacterial activity against Bacillus subtilis ATCC 60511 after 24 hrs by broth microdilution method; conditions: ATCC 60511, 24 h; outline: as §1

| SMILES | MIC [1] | MIC [2] | MIC [3] | MIC [4] | MIC [5] | MIC [6] | MIC [7] | MIC [8] | MIC [9] | MIC [10] |
| --- | --- | --- | --- | --- | --- | --- | --- | --- | --- | --- |
| CC(C)c1csc(-c2nnc3sc(S)nn23)n1 | 62.5 µg/mL (≈ 221 µM) | 16 µg/mL (≈ 56.5 µM) | 16 µg/mL (≈ 56.5 µM) | 31.2 µg/mL (≈ 110 µM) | 125 µg/mL (≈ 441 µM) | 31.2 µg/mL (≈ 110 µM) | 8 µg/mL (≈ 28.2 µM) | 31.2 µg/mL (≈ 110 µM) | 31.2 µg/mL (≈ 110 µM) | 16 µg/mL (≈ 56.5 µM) |
| Cc1nn2c(-c3nc(C(C)C)cs3)nnc2s1 | 125 µg/mL (≈ 471 µM) | 62.5 µg/mL (≈ 236 µM) | 31.2 µg/mL (≈ 118 µM) | 62.5 µg/mL (≈ 236 µM) | 62.5 µg/mL (≈ 236 µM) | 31.2 µg/mL (≈ 118 µM) | 31.2 µg/mL (≈ 118 µM) | 31.2 µg/mL (≈ 118 µM) | 16 µg/mL (≈ 60.3 µM) | 31.2 µg/mL (≈ 118 µM) |
| COc1cc(C2Nn3c(nnc3-c3nc(C(C)C)cs3)S2)cc(OC)c1OC (centres undefined) | 125 µg/mL (≈ 298 µM) | 16 µg/mL (≈ 38.1 µM) | 31.2 µg/mL (≈ 74.5 µM) | 31.2 µg/mL (≈ 74.5 µM) | 31.2 µg/mL (≈ 74.5 µM) | 31.2 µg/mL (≈ 74.5 µM) | 16 µg/mL (≈ 38.1 µM) | 62.5 µg/mL (≈ 149 µM) | 62.5 µg/mL (≈ 149 µM) | 31.2 µg/mL (≈ 74.5 µM) |
| CC(C)c1csc(-c2nnc3n2NC(c2ccc(O)cc2)S3)n1 (centres undefined) | 62.5 µg/mL (≈ 181 µM) | 62.5 µg/mL (≈ 181 µM) | 125 µg/mL (≈ 362 µM) | 62.5 µg/mL (≈ 181 µM) | 62.5 µg/mL (≈ 181 µM) | 62.5 µg/mL (≈ 181 µM) | 125 µg/mL (≈ 362 µM) | 125 µg/mL (≈ 362 µM) | 62.5 µg/mL (≈ 181 µM) | 31.2 µg/mL (≈ 90.5 µM) |
| CC(C)c1csc(-c2nnc3n2NC(c2ccc([N+](=O)[O-])cc2)S3)n1 (centres undefined) | 62.5 µg/mL (≈ 167 µM) | 16 µg/mL (≈ 42.7 µM) | 8 µg/mL (≈ 21.4 µM) | 125 µg/mL (≈ 334 µM) | 125 µg/mL (≈ 334 µM) | 125 µg/mL (≈ 334 µM) | 8 µg/mL (≈ 21.4 µM) | 62.5 µg/mL (≈ 167 µM) | 31.2 µg/mL (≈ 83.5 µM) | 62.5 µg/mL (≈ 167 µM) |
| CC(C)c1csc(-c2n[nH]c(=S)n2NC(=O)c2ccccc2)n1 | 31.2 µg/mL (≈ 90.5 µM) | 62.5 µg/mL (≈ 181 µM) | 16 µg/mL (≈ 46.3 µM) | 16 µg/mL (≈ 46.3 µM) | 16 µg/mL (≈ 46.3 µM) | 31.2 µg/mL (≈ 90.5 µM) | 31.2 µg/mL (≈ 90.5 µM) | 16 µg/mL (≈ 46.3 µM) | 125 µg/mL (≈ 362 µM) | 31.2 µg/mL (≈ 90.5 µM) |
| Cc1ccc(C(=O)Nn2c(-c3nc(C(C)C)cs3)n[nH]c2=S)cc1 | 62.5 µg/mL (≈ 174 µM) | 62.5 µg/mL (≈ 174 µM) | 62.5 µg/mL (≈ 174 µM) | 125 µg/mL (≈ 348 µM) | 62.5 µg/mL (≈ 174 µM) | 125 µg/mL (≈ 348 µM) | 125 µg/mL (≈ 348 µM) | 31.2 µg/mL (≈ 86.9 µM) | 62.5 µg/mL (≈ 174 µM) | 62.5 µg/mL (≈ 174 µM) |
| CC(C)c1csc(-c2n[nH]c(=S)n2NC(=O)c2ccc(O)cc2)n1 | 31.2 µg/mL (≈ 86.5 µM) | 31.2 µg/mL (≈ 86.5 µM) | 125 µg/mL (≈ 346 µM) | 31.2 µg/mL (≈ 86.5 µM) | 125 µg/mL (≈ 346 µM) | 62.5 µg/mL (≈ 173 µM) | 125 µg/mL (≈ 346 µM) | 62.5 µg/mL (≈ 173 µM) | 31.2 µg/mL (≈ 86.5 µM) | 31.2 µg/mL (≈ 86.5 µM) |
| COc1ccc(/C=N/n2c(-c3nc(C(C)C)cs3)nn(CN3CCN(C)CC3)c2=S)cc1 | 31.2 µg/mL (≈ 66.3 µM) | 16 µg/mL (≈ 33.9 µM) | 31.2 µg/mL (≈ 66.3 µM) | 16 µg/mL (≈ 33.9 µM) | 31.2 µg/mL (≈ 66.3 µM) | 16 µg/mL (≈ 33.9 µM) | 31.2 µg/mL (≈ 66.3 µM) | 16 µg/mL (≈ 33.9 µM) | 31.2 µg/mL (≈ 66.3 µM) | 8 µg/mL (≈ 17 µM) |
| COc1ccc(/C=N/n2c(-c3nc(C(C)C)cs3)nn(CN3CCOCC3)c2=S)cc1 | 125 µg/mL (≈ 273 µM) | 62.5 µg/mL (≈ 136 µM) | 16 µg/mL (≈ 34.9 µM) | 16 µg/mL (≈ 34.9 µM) | 125 µg/mL (≈ 273 µM) | 62.5 µg/mL (≈ 136 µM) | 31.2 µg/mL (≈ 68.1 µM) |  | 31.2 µg/mL (≈ 68.1 µM) | 125 µg/mL (≈ 273 µM) |
| CC(C)c1csc(-c2nn(CN3CCOCC3)c(=S)n2/N=C/c2ccc(N(C)C)cc2)n1 | 31.2 µg/mL (≈ 66.3 µM) | 62.5 µg/mL (≈ 133 µM) | 16 µg/mL (≈ 33.9 µM) | 31.2 µg/mL (≈ 66.3 µM) | 16 µg/mL (≈ 33.9 µM) | 31.2 µg/mL (≈ 66.3 µM) | 31.2 µg/mL (≈ 66.3 µM) | 16 µg/mL (≈ 33.9 µM) | 31.2 µg/mL (≈ 66.3 µM) | 16 µg/mL (≈ 33.9 µM) |
| CC(C)c1csc(-c2nn(CN3CCN(C)CC3)c(=S)o2)n1 | 31.2 µg/mL (≈ 92 µM) | 62.5 µg/mL (≈ 184 µM) | 16 µg/mL (≈ 47.1 µM) | 16 µg/mL (≈ 47.1 µM) | 62.5 µg/mL (≈ 184 µM) | 31.2 µg/mL (≈ 92 µM) | 31.2 µg/mL (≈ 92 µM) | 16 µg/mL (≈ 47.1 µM) | 16 µg/mL (≈ 47.1 µM) | 31.2 µg/mL (≈ 92 µM) |
| CC(C)c1csc(-c2nn(CN3CCOCC3)c(=S)o2)n1 | 31.2 µg/mL (≈ 95.7 µM) | 31.2 µg/mL (≈ 95.7 µM) | 62.5 µg/mL (≈ 191 µM) | 16 µg/mL (≈ 49 µM) | 31.2 µg/mL (≈ 95.7 µM) | 16 µg/mL (≈ 49 µM) | 31.2 µg/mL (≈ 95.7 µM) | 31.2 µg/mL (≈ 95.7 µM) | 31.2 µg/mL (≈ 95.7 µM) | 16 µg/mL (≈ 49 µM) |
